Measurements as given in ChEMBL document CHEMBL1153738 (J Nat Prod, 2009).
≈ marks a conversion by molar mass, not a printed value.

Experiments:
[1] = target: T1, Endothelin-1 receptor (Homo sapiens) (UniProt P25101); test: Displacement of [3H]BQ-123 from human ETA receptor in human SK-N-MC cells at 100 ug/ml after 60 mins by scintillation counting; type: cell-based
T1 sequence (whole entry): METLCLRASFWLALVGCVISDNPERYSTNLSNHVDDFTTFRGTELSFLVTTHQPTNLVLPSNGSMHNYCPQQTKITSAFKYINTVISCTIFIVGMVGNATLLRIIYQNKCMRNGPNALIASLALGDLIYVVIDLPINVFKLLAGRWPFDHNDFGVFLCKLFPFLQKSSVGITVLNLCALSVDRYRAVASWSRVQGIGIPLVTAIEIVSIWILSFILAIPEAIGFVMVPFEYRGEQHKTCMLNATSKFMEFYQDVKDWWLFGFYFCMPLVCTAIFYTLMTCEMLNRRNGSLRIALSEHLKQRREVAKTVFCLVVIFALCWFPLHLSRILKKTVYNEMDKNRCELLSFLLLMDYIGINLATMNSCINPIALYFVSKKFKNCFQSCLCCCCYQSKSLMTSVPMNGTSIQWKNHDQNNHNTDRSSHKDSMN
Method in brief: (§1)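 Confluent human neuroblastoma SK-N-MC cells, which naturally express ETA, were PBS-washed and held 15 min at room temperature in DMEM with 0.1% BSA. […] Preincubation and incubation were 30 min each at 37 °C. Cells were then put on ice, washed, lysed in 1 M NaOH for 30 min and counted by scintillation. Results are % of specific binding.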

[2] = target: T1, Endothelin-1 receptor (Homo sapiens); test: Displacement of [3H]BQ-123 from human ETA receptor in human SK-N-MC cells at 10 ug/ml after 60 mins by scintillation counting; type: cell-based; method in brief: as §1
[3] = target: T2, Neuropeptide Y receptor type 1 (Homo sapiens) (UniProt P25929); test: Displacement of [3H]NPY from neuropeptide Y1 receptor in human SK-N-MC cells at 100 ug/ml after 60 mins by scintillation counting; type: cell-based
T2 sequence (whole entry): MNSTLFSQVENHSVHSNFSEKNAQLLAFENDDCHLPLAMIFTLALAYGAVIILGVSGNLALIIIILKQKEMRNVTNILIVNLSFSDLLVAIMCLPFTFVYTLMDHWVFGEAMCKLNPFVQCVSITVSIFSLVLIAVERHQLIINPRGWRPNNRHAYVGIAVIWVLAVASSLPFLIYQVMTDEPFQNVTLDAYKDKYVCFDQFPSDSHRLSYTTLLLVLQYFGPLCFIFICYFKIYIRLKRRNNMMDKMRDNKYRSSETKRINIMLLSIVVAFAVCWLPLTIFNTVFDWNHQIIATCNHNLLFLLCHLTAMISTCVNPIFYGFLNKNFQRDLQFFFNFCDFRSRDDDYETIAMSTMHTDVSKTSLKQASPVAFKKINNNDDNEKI
Method in brief: (§2)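 SK-N-MC neuroblastoma cells, which natively express Y1, were grown to confluence, PBS-washed and equilibrated 15 min at room temperature in DMEM with 0.5% BSA. […] Steps were 30 min each at 37 °C, followed by ice, PBS wash, 1 M NaOH lysis for 30 min and scintillation counting. Results are % specific binding.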

[4] = target: T2, Neuropeptide Y receptor type 1 (Homo sapiens); test: Displacement of [3H]NPY from neuropeptide Y1 receptor in human SK-N-MC cells at 10 ug/ml after 60 mins by scintillation counting; type: cell-based; method in brief: as §2
Plasmodium falciparum [5] = test: Antimalarial activity against Plasmodium falciparum D6 after 24 hrs by microtiter plate assay; type: functional, organism-based; settings: D6, 24 h
Plasmodium falciparum [6] = test: Antimalarial activity against Plasmodium falciparum W2 after 24 hrs by microtiter plate assay; type: functional, organism-based; settings: W2, 24 h

SMILES | Activity [1] | Activity [2] | Activity [3] | Activity [4] | IC50 (Plasmodium falciparum [5]) | IC50 (Plasmodium falciparum [6])
CN(C)CCc1c[nH]c2cc(Br)c(Br)cc12 | 62% | 100% | 17% | 100% | – | –
C/C=C1\NC(=O)[C@H](Cc2ccccc2)NC(=O)[C@@H](C(C)C)NC(=O)[C@@H]([C@@H](C)CC)NC(=O)[C@H](NC(=O)[C@H](NC(=O)[C@H](CCCN)NC(=O)[C@H]2CCCN2C(=O)[C@H](NC(=O)[C@@H](NC(=O)[C@@H](NC(=O)[C@H](NC(=O)CCCC(C)(C)O)C(C)C)[C@@H](C)O)C(C)C)C(C)C)[C@@H](C)CC)[C@H](C)OC(=O)[C@H](C(C)C)NC1=O | – | – | – | – | 1.5 µg/mL (≈ 1 µM) | 1.2 µg/mL (≈ 0.803 µM)
Nc1nc([C@H]2[C@H](CNC(=O)c3cc(Br)c[nH]3)[C@@H](CNC(=O)c3cc(Br)c[nH]3)[C@@H]2c2c[nH]c(N)n2)c[nH]1 | 80% | 100% | 12% | 95% | – | –
CC/C=C/C(CC)CCC[C@@]1(CC)C[C@H](CC)[C@H](CC(=O)OC)OO1 (stereo partly specified) | 88% | 100% | 100% | 100% | – | –
N=C(NCCCCCCNC(=N)NC(=N)Nc1ccc(Cl)cc1)NC(=N)Nc1ccc(Cl)cc1 | 79% | 100% | 81% | 100% | – | –
CC(=O)OC(C)C(OC(C)=O)C(CCCCCCCCCCCCC1=CC(C)OC1=O)C(=O)O (stereo unspecified) | 79% | 98% | 86% | 100% | – | –
O=C1C2=C(C3=NCCc4c[nH]c1c43)C1(C=C(Br)C(O)C(Br)=C1)CCN2 (stereo unspecified) | 100% | 100% | 29% | 82% | – | –
CC/C=C/C(CC)CCC[C@@]1(CC)C[C@H](CC)[C@H](CC(=O)O)OO1 (stereo partly specified) | 68% | 100% | 56% | 100% | – | –
O=C1C[C@H]2S[C@H]3C[C@]2(C=C1Br)C1=C(N3)C(=O)c2[nH]cc3c2C1=NCC3 | 79% | 100% | 40% | 90% | – | –
Nc1ncc(C2=CCNC(=O)c3[nH]c(Br)c(Br)c32)[nH]1 | 68% | 78% | 81% | 100% | – | –
CN(C)CCc1c[nH]c2ccc(Br)cc12 | 89% | 97% | 76% | 100% | – | –
CC(C)C[C@H]1NC(=O)[C@@H](Cc2ccccc2)NC(=O)[C@@H](CC(C)C)NC(=O)[C@H](NC(=O)[C@@H](Cc2ccccc2)NC(=O)C(C)C)[C@H](C)OC(=O)[C@H](CO)NC(=O)[C@@H]([C@H](C)O)NC1=O | 96% | 99% | 18% | 100% | – | –
